Laboratory results taken from BindingDB's records for doi:10.1016/j.bmcl.2019.05.024 (Harvard Medical School, 2019).

Columns and labels:
[1] = target: Cyclin-dependent kinase 14 (Homo sapiens, UniProt O94921); assay: Inhibition of FLAG-tagged CDK14 (unknown origin) expressed in human HEK293 cells assessed as blocking of CDK14 pulldown incubated for 4 hrs by biotinylated JNK-IN- based pull down assay
Outline: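 Cells were treated with compound at various doses for 4 h and then lysed. Lysates were incubated with biotinylated JNK-IN-7 and captured on streptavidin-coated beads. CDK14 capture was detected by western blot.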

[2] = target: Cyclin-dependent kinase 14/Cyclin-Y (Homo sapiens, UniProt O94921+Q8ND76); assay: Inhibition of recombinant GST-tagged human full length CDK14/cyclin Y (2 to end residues) preincubated for 30 mins by Lantha screen eu binding assay
Cyclin-dependent kinase 14/Cyclin-Y, sequence (O94921 whole entry): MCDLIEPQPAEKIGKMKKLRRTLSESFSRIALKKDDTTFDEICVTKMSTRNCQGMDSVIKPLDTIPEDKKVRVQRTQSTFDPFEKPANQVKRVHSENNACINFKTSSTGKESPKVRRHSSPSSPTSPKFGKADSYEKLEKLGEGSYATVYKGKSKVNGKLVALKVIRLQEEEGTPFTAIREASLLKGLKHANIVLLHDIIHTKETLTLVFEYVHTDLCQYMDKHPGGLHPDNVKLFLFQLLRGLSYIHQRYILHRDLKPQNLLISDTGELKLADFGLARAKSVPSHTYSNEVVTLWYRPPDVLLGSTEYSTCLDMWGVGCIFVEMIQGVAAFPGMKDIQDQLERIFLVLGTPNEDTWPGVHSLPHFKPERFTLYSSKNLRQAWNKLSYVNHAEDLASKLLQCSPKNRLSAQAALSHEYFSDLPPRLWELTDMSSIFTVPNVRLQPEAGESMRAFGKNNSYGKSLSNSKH
Cyclin-dependent kinase 14/Cyclin-Y, sequence (Q8ND76 2-341 limits assumed): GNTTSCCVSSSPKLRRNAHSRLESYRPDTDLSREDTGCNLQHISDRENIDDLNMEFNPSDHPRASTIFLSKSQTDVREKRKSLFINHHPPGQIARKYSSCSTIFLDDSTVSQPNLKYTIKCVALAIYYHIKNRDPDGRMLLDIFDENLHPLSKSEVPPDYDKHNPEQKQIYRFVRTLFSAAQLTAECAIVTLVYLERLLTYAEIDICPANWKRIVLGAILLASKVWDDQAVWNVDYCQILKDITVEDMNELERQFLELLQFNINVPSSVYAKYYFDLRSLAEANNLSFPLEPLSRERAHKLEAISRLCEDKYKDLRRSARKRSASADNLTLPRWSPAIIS
Outline: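 CDK14 binding was measured in a LanthaScreen binding assay. IC50 is the average of three replicates, reported ± standard error.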

Cyclin-dependent kinase 14, sequence (O94921 whole entry): as the sequence (O94921 whole entry) above

Row | SMILES | IC50 [1] [nM] | IC50 [2] [nM]
1 | C=CC(=O)Nc1cccc(C(=O)N2CCC(NC(=O)c3n[nH]cc3NC(=O)c3c(Cl)cccc3Cl)CC2)c1 | 500 | 
2 | CN(C)CC=CC(=O)Nc1cccc(C(=O)Nc2ccc(NC(=O)c3n[nH]cc3NC(=O)c3c(Cl)cccc3Cl)cc2)c1 |  | 17
